Measured values: ChEMBL document CHEMBL4196006, “Aryl thiosemicarbazones for the treatment of trypanosomatidic infections” (Eur J Med Chem, 2018)
The source made the active and inactive calls. The rule behind the calls is not given here.

Legend:
[1] = system: Leishmania infantum; assay: Antileishmanial activity against Leishmania infantum amastigote form after 72 hrs by steady-Glo reagent based assay; type: functional, organism-based
Method in brief: (§1)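 Intramacrophage L. infantum amastigotes in THP-1-derived macrophages, tested at 50 μM or in dose-response. Plates held 72 h at 37 °C, 5% CO2. Medium was replaced by PBS, macrophages lysed, and parasites read by Steady-Glo luminescence. High-content imaging gave host cell number, infection ratio (infected/total cells) and parasites per infected cell. Values are means of at least two independent experiments.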

[2] = Cytotoxicity against human THP1 cells assessed as decrease in viable cells after 72 hrs by MTT assay; type: cell-based, THP-1; settings: THP1 cells
Method in brief: (§2)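 THP-1-derived macrophages exposed to compounds for 72 h, tested at 100 μM or in dose-response; viability read by MTT colorimetric assay.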

[3] = target: Cytochrome P450 2C9 (Homo sapiens, UniProt P11712); assay: Inhibition of human microsomal CYP2C9 expressed in baculovirus infected BTI-TN-5B1-4 cells incubated for 30 mins by luciferase assay
[4] = system: Leishmania infantum; assay: Antileishmanial activity against Leishmania infantum amastigote form; type: functional, organism-based; method in brief: as §1
[5] = system: Trypanosoma brucei; assay: Antitrypanosomal activity against Trypanosoma brucei Lister 427 bloodstream form assessed as parasite growth inhibition at 50 uM after 72 hrs by SYBR Green assay relative to control; type: functional; settings: for inhibition of growth at 50 µM: Lister 427, 72 h, read-out: GI
[6] = system: Leishmania infantum; assay: Antileishmanial activity against Leishmania infantum amastigote form assessed as parasite growth inhibition at 50 uM after 72 hrs by steady-Glo reagent based assay relative to control; type: functional; settings: read-out: GI; method in brief: as §1
[7] = system: Trypanosoma cruzi; assay: Antitrypanosomal activity against Trypanosoma cruzi amastigote form infected in human U2OS cells assessed as parasite growth inhibition at 50 uM after 72 hrs relative to control; type: functional; settings: read-out: GI
Method in brief: (§3)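 U2OS monolayers grown for 24 h, then infected with tissue-derived trypomastigotes of T. cruzi Y strain. Compounds were added 24 h after infection at 50 μM (single-point) or in dose-response, with 72 h exposure. Plates were fixed, stained and analysed by high-content imaging; activity was normalized to infected and non-infected controls. Means of at least two experiments; benznidazole as reference.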

[8] = system: Trypanosoma brucei; assay: Antitrypanosomal activity against Trypanosoma brucei Lister 427 bloodstream form after 72 hrs by SYBR Green assay; type: functional, organism-based; settings: Lister 427, 72 h
[9] = system: Trypanosoma cruzi; assay: Antitrypanosomal activity against Trypanosoma cruzi amastigote form infected in human U2OS cells assessed as parasite growth inhibition after 72 hrs; type: functional, organism-based; method in brief: as §3
[10] = system: Trypanosoma brucei; assay: Antitrypanosomal activity against Trypanosoma brucei Lister 427 bloodstream form at 10 uM after 72 hrs by resazurin dye-based assay relative to control; type: functional
[11] = system: Trypanosoma brucei; assay: Potentiation of methotrexate-induced antitrypanosomal activity against Trypanosoma brucei Lister 427 bloodstream form at 10 uM after 72 hrs by resazurin dye-based assay relative to control; type: functional
[12] = target: T1, CYP1A2 (Homo sapiens, UniProt P05177); assay: Inhibition of human microsomal CYP1A2 expressed in baculovirus infected BTI-TN-5B1-4 cells at 10 uM incubated for 30 mins by luciferase assay relative to control; type: ADME
T1 sequence (P05177 whole entry): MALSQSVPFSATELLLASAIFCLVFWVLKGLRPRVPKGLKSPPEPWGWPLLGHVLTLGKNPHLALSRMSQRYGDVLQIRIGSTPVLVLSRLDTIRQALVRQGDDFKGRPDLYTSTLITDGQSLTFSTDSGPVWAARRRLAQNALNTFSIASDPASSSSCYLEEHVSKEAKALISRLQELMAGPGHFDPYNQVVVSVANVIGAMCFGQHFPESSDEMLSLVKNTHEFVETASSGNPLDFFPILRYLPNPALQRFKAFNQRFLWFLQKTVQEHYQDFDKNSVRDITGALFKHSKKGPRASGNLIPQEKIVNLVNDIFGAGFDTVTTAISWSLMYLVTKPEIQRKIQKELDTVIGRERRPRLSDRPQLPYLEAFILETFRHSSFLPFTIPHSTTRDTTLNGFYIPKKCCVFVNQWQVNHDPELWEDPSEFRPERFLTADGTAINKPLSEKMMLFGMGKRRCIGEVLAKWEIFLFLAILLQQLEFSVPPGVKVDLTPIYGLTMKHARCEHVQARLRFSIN
Method in brief: (§4)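 CYP1A2, 2C9, 2C19, 2D6 and 3A4 in microsomes from baculovirus-infected insect cells, each with a P450-Glo luminogenic substrate. Inhibition read as loss of light; single-point at 10 μM, triplicate.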

[13] = system: Trypanosoma brucei; assay: Potentiation of methotrexate-induced antitrypanosomal activity against Trypanosoma brucei Lister 427 bloodstream form at 10 uM after 72 hrs by resazurin dye-based assay; type: functional
[14] = target: hERG (KCNH2) (Homo sapiens, UniProt Q12809); assay: Inhibition of human ERG at 10 uM incubated for 2 hrs by fluorescence polarisation assay relative to control
[15] = target: CYP2C9 (Homo sapiens, UniProt P11712); assay: Inhibition of human microsomal CYP2C9 expressed in baculovirus infected BTI-TN-5B1-4 cells at 10 uM incubated for 30 mins by luciferase assay relative to control; type: ADME; method in brief: as §4
[16] = target: CYP2C19 (Homo sapiens, UniProt P33261); assay: Inhibition of human microsomal CYP2C19 expressed in baculovirus infected BTI-TN-5B1-4 cells at 10 uM incubated for 30 mins by luciferase assay relative to control; type: ADME; method in brief: as §4
[17] = target: CYP2D6 (Homo sapiens, UniProt P10635); assay: Inhibition of human microsomal CYP2D6 expressed in baculovirus infected BTI-TN-5B1-4 cells at 10 uM incubated for 30 mins by luciferase assay relative to control; type: ADME; method in brief: as §4
[18] = target: CYP3A4 (Homo sapiens, UniProt P08684); assay: Inhibition of human microsomal CYP3A4 expressed in baculovirus infected BTI-TN-5B1-4 cells at 10 uM incubated for 30 mins by luciferase assay relative to control; type: ADME; method in brief: as §4
[19] = target: Aurora kinase B (Homo sapiens, UniProt Q96GD4); assay: Inhibition of recombinant full-length human aurora B kinase expressed in baculovirus system at 10 uM using MBP as substrate incubated for 45 mins by ADP-glo kinase assay; settings: probe MBP
Method in brief: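 Aurora B activity measured as ADP formation via coupled luciferase ADP-Glo luminescence; single-point at 10 μM, triplicate.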

[20] = Cytotoxicity against human 786-O cells assessed as inhibition of mitochondrial viability at 10 uM after 6 hrs by CMXRos staining based assay relative to control; type: cell-based, 786-0; settings: read-out: INH
Method in brief: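 Mitochondrial toxicity monitored by MitoTracker Red CMXRos uptake and high-content imaging; compound at 10 μM, triplicate.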

[21] = Cytotoxicity against human THP1 cells assessed as viable cells at 100 uM after 72 hrs by MTT assay relative to control; type: cell-based, THP-1; settings: read-out: Activity; method in brief: as §2
[22] = Cytotoxicity against human U2OS cells assessed as viable cells at 50 uM after 72 hrs by MTT assay relative to control; type: cell-based; settings: read-out: Activity
[23] = Selectivity index, ratio of CC50 for human U2OS cells to EC50 for Trypanosoma cruzi amastigote form; type: toxicity; settings: read-out: Ratio CC50/EC50
Method in brief: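 Selectivity index = CC50 in the human host or cytotoxicity cell line divided by parasite EC50.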

[24] = target: T2, Pteridine reductase, putative (Trypanosoma brucei) (UniProt Q581W1); assay: Inhibition of Trypanosoma brucei PTR1 at 50 uM using H2B as substrate in presence of NADPH by photometric analysis relative to control
T2 sequence (whole entry): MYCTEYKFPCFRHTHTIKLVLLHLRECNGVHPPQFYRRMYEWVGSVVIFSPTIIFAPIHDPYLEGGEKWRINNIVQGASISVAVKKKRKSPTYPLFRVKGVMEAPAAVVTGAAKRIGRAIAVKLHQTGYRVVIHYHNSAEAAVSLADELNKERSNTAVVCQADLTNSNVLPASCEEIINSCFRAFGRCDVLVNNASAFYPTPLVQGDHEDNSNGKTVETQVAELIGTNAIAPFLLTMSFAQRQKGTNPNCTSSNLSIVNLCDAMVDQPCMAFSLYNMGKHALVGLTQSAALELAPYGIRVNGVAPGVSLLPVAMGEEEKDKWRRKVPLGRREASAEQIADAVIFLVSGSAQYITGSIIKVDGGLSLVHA

[25] = target: T3, Pteridine reductase 1 (Leishmania major) (UniProt Q01782); assay: Inhibition of Leishmania major PTR1 at 50 uM using H2B as substrate in presence of NADPH by photometric analysis relative to control
T3 sequence (whole entry): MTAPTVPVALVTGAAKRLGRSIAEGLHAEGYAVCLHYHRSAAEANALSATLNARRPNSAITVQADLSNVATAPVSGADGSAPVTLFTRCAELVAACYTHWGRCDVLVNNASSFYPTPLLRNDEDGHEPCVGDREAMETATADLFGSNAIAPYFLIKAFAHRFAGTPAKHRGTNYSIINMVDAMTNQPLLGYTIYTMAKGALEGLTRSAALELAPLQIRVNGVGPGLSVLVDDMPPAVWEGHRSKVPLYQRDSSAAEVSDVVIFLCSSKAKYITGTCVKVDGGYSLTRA

[26] = Cytotoxicity against human U2OS cells assessed as decrease in viable cells after 72 hrs by cell number count in anti-T. cruzi high content imaging assay; settings: U2OS cells
[27] = Cytotoxicity against human A549 cells assessed as growth inhibition at 10 uM after 48 hrs by CellTiter-Glo assay relative to control; values are per cent of control; settings: A549 cells
[28] = Cytotoxicity against human WI38 cells assessed as growth inhibition at 10 uM after 48 hrs by CellTiter-Glo assay relative to control; values are per cent of control; settings: WI38 cells
[29] = system: A549; assay: Cytotoxicity against human A549 cells assessed as growth inhibition at 10 uM after 48 hrs by CellTiter-Glo assay relative to control; values are per cent of control; settings: a549, 48 h, 10 µM

hERG (KCNH2), sequence (Q12809 whole entry): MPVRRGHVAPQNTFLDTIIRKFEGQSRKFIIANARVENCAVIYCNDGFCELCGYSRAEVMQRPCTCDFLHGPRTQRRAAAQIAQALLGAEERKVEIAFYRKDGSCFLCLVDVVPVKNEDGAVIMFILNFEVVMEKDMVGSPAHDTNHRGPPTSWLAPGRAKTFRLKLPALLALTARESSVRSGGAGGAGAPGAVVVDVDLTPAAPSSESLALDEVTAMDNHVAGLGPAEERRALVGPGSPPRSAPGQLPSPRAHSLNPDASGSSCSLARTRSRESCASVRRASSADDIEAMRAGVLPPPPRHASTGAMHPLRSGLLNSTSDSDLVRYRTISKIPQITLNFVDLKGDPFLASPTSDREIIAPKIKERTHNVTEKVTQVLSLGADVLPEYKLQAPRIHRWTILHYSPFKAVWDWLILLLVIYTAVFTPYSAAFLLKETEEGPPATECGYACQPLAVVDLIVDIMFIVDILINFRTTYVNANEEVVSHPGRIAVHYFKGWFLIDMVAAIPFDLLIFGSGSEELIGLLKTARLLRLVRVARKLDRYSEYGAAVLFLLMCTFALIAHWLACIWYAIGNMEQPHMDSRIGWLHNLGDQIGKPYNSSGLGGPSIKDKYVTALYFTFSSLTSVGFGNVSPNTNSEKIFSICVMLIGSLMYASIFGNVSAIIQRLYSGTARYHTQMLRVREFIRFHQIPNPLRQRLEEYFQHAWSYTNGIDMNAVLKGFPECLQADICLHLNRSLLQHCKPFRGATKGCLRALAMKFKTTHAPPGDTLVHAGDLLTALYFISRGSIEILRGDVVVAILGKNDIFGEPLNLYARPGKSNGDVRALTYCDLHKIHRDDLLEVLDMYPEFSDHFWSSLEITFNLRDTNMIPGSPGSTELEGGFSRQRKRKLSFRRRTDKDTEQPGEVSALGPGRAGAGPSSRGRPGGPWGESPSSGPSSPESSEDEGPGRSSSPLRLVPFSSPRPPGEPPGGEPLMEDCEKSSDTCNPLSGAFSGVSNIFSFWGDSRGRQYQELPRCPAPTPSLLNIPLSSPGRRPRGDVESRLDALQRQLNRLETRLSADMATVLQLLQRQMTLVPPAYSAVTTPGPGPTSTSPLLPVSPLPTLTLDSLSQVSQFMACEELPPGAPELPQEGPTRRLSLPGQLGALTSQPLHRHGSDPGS
CYP2C19, sequence (P33261 whole entry): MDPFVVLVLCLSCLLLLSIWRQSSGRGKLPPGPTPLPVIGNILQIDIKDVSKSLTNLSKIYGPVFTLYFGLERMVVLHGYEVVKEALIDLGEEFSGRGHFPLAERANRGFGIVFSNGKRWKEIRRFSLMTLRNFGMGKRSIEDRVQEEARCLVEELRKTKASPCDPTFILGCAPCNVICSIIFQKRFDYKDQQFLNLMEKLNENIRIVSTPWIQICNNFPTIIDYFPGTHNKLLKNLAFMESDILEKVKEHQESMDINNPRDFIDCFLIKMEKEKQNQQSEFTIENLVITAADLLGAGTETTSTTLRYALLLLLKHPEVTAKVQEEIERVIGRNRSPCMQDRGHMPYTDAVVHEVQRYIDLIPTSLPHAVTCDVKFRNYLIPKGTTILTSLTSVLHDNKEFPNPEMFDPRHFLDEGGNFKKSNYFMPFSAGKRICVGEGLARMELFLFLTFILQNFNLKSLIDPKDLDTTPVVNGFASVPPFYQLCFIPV
Aurora kinase B, sequence (Q96GD4 whole entry): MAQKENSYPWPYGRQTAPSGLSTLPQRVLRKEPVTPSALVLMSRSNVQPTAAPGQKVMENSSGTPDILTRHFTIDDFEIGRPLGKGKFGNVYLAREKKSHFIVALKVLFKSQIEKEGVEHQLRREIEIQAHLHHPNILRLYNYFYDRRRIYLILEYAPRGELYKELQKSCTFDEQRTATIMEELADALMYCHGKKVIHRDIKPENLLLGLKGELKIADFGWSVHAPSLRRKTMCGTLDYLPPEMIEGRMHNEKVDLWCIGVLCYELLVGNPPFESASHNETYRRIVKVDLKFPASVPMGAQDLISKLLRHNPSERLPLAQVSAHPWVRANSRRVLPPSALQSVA
CYP2D6, sequence (P10635 whole entry): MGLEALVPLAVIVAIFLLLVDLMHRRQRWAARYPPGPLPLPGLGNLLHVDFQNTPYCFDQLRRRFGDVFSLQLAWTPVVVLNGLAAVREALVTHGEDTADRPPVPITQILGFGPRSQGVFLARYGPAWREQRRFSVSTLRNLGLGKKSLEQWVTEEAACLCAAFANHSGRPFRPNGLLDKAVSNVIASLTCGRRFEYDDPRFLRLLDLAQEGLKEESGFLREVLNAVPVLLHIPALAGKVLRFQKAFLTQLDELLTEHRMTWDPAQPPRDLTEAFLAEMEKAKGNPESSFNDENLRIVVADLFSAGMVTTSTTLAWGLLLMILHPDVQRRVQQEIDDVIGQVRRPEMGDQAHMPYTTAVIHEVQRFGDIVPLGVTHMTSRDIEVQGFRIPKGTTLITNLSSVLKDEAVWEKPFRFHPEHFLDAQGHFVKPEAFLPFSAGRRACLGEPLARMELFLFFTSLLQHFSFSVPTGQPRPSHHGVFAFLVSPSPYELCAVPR
CYP2C9, sequence (P11712 whole entry): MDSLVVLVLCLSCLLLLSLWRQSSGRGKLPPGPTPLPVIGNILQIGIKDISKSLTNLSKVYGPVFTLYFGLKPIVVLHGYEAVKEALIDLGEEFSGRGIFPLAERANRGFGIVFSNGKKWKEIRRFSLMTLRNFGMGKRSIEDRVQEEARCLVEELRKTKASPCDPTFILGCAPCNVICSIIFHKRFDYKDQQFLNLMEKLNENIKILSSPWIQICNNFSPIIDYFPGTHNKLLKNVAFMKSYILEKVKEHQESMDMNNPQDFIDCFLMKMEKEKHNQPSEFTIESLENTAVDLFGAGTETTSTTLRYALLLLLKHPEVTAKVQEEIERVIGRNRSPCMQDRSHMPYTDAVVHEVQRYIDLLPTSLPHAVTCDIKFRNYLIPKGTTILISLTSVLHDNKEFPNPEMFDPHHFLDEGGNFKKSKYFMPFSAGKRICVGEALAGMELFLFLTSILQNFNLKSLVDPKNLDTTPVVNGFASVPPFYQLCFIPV
CYP3A4, sequence (P08684 whole entry): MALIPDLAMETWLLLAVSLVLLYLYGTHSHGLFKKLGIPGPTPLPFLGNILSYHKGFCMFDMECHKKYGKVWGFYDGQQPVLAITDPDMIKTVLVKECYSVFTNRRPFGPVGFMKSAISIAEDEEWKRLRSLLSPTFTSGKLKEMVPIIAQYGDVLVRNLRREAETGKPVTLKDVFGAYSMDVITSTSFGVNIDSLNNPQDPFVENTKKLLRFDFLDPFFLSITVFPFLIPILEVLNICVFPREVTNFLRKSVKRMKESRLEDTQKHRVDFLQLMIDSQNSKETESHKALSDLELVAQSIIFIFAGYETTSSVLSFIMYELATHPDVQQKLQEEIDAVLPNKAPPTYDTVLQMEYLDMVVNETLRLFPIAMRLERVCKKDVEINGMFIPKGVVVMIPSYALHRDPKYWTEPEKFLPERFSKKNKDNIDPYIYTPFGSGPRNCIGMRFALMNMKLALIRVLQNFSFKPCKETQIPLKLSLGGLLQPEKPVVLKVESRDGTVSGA
Cytochrome P450 2C9, sequence (P11712 whole entry): as the sequence (P11712 whole entry) above

Row | EC50 [8] [µM] | inhibition at 0.5 h, 10 µM [12] [%] | inhibition at 0.5 h, 10 µM [15] [%] | inhibition at 0.5 h, 10 µM [16] [%] | inhibition at 0.5 h, 10 µM [17] [%] | inhibition at 0.5 h, 10 µM [18] [%] | inhibition at 0.75 h, 10 µM [19] [%] | inhibition [24] [%] | inhibition [25] [%] | Compound | inhibition of growth at 50 µM [5] [%] | inhibition of growth at 50 µM [6] [%] | inhibition of growth at 50 µM [7] [%] | Activity [10] [%] | Activity [11] [%] | PF [13] | inhibition at 2 h, 10 µM [14] [%] | cytotoxicity at 6 h, 10 µM [20] [%] | viability at 72 h, 100 µM [21] [%] | viability at 72 h, 50 µM [22] [%] | cell growth (% of control) at 48 h, 10 µM [28] [%] | also measured
1 |  |  |  |  |  |  |  |  |  | C[C@@H]1[C@H](O)[C@@H](C)/C=C/C=C/C=C/C=C/C=C/C=C/C=C/[C@H](O[C@@H]2O[C@H](C)[C@@H](O)[C@H](N)[C@@H]2O)C[C@@H]2O[C@](O)(C[C@@H](O)C[C@@H](O)[C@H](O)CC[C@@H](O)C[C@@H](O)CC(=O)O[C@H]1C)C[C@H](O)[C@H]2C(=O)O [AMPHOTERICIN B] |  |  |  |  |  |  |  |  |  |  |  | EC50 [1]: 0.2 µM; CC50 at 72 h [2]: 16.9 µM; IC50 [3]: > 100 µM; EC50 [4]: 1.14 µM
2 | 16.9 | 18.3 | 9.11 | -36.7 | 3.17 | -13.1 | -5.47 | 8.92 | 9.09 | NC(=S)N/N=C/C=C/c1ccccc1 | 91.7 | 45.9 | 94.6 | 11.33 | 84.5 | 2.37 | 7.23 | -2.97 | 44.1 | 76.1 | 82.8 | EC50 [9]: 1.59 µM; selectivity ratio [23]: > 1; CC50 at 72 h [26]: > 44 µM; cell growth (% of control) at 48 h, 10 µM [27]: 129%
3 | 44.4 | 27 | 12.4 | -38.2 | 35.9 | -15.9 | -12.2 | 9.49 | 11.2 | CSc1ccc(/C=N/NC(N)=S)cc1 | 82.6 | 34.1 | 89.3 | 15.33 | 88.67 | 2.24 | -2.87 | -10.8 | 35.7 | 42.7 | 107 | EC50 [9]: 2.58 to 29.5 µM; selectivity ratio [23]: > 17; CC50 at 72 h [26]: > 44 µM; cell growth (% of control) at 48 h, 10 µM [27]: 136%
4 |  | 34.3 | -9.43 | -44.2 | 0.08 | -14.8 | -18.2 | 4.77 | 4.04 | COc1cccc(OC)c1/C=N/NC(N)=S |  | 25.3 | 74.3 | 8.83 | 21.83 | 0.66 | -1.27 | -12.3 | 76.8 | 21.7 | 114 | growth inhibition (GI) [5]: inactive; cell growth (% of control) [29]: 162.27%
